# From ChEMBL document CHEMBL4376812 (J Med Chem, 2019)
# Active and inactive are the calls of the source. No cut-off for these calls is given here.
# Columns and labels:
# [1] = target: JAK1/TYK2 (Homo sapiens, UniProt P23458+P29597); assay: Inhibition of JAK1/TYK2 in human Kit225 T cells assessed as inhibition of STAT phosphorylation by luciferase reporter assay; type: cell-based
# How it was run: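 T-cells carrying a stably integrated STAT-dependent luciferase reporter were stimulated with IFNα or IL-23 to measure TYK2/JAK1-dependent signalling. Dose–response curves gave IC50.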
# [2] = Permeability coefficient, Kp across apical to basolateral side in human Caco2 cells; type: ADME, cell-based; conditions: Caco-2, read-out: permeability
# How it was run: (§1)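 Caco-2 monolayer permeability measured in both directions, apical-to-basal and basal-to-apical, reported as Pc in nm/s. An efflux ratio was calculated from the two directions.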
# [3] = target: Non-receptor tyrosine-protein kinase TYK2 (Homo sapiens, UniProt P29597); assay: Inhibition of TYK2 in human whole blood assessed as decrease in IFNalpha-induced STAT5 phosphorylation preincubated for 1 hr followed by stimulation with IFN-alpha for 15 mins by fluorescence analysis; type: tissue-based
# Chain of Non-receptor tyrosine-protein kinase TYK2 (Homo sapiens, UniProt P29597) (P29597 whole entry): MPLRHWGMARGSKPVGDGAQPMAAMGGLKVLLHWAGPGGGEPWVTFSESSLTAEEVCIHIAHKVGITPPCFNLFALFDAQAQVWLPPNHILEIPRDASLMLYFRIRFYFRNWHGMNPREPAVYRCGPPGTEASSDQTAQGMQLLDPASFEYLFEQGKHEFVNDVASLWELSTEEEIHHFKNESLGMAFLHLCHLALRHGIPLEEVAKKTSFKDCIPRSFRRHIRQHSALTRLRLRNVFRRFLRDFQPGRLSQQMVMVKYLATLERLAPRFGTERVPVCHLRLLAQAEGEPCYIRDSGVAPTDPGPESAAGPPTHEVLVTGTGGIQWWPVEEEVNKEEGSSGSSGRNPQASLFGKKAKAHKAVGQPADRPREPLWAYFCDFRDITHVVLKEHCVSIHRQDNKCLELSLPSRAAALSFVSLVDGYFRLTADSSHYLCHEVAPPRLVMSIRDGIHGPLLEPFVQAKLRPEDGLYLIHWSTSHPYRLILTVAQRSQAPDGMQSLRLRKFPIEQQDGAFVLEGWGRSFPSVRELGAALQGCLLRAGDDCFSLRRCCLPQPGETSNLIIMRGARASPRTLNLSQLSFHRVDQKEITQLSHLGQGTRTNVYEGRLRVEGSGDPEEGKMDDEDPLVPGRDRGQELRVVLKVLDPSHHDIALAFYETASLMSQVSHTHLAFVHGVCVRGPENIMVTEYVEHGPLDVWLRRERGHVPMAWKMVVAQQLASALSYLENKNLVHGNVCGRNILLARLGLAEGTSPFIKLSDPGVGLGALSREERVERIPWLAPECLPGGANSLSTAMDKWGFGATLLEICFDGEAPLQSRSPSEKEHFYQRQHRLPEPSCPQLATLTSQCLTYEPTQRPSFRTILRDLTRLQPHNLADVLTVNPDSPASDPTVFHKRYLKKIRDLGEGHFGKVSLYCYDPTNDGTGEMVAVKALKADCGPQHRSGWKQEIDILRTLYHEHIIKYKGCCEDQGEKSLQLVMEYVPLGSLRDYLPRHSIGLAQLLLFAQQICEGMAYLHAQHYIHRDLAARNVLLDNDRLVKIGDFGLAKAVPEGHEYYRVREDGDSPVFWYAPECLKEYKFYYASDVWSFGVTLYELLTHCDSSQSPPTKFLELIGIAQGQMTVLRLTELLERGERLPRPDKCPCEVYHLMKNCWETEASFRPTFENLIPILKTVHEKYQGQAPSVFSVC
# How it was run: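 Human whole blood stimulated with IFNα; STAT5 phosphorylation was read in cells by staining and flow cytometry. IC50 from dose–response; mean of at least three experiments.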
# [4] = Metabolic stability in mouse liver microsomes assessed as compound remaining incubated for 10 mins; type: ADME, Microsome; conditions: read-out: Stability
# How it was run: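 Mouse liver microsomal stability, reported as percent of parent remaining after a 10 min incubation. Values are means of at least three experiments unless otherwise noted.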
# [5] = target: Non-receptor tyrosine-protein kinase TYK2 (Mus musculus, UniProt Q9R117); assay: Inhibition of TYK2 in mouse whole blood assessed as decrease in IFNalpha-induced STAT1 phosphorylation preincubated for 1 hr followed by stimulation with IFN-alpha for 15 mins by fluorescence analysis; type: tissue-based
# Chain of Non-receptor tyrosine-protein kinase TYK2 (Mus musculus, UniProt Q9R117) (Q9R117 whole entry): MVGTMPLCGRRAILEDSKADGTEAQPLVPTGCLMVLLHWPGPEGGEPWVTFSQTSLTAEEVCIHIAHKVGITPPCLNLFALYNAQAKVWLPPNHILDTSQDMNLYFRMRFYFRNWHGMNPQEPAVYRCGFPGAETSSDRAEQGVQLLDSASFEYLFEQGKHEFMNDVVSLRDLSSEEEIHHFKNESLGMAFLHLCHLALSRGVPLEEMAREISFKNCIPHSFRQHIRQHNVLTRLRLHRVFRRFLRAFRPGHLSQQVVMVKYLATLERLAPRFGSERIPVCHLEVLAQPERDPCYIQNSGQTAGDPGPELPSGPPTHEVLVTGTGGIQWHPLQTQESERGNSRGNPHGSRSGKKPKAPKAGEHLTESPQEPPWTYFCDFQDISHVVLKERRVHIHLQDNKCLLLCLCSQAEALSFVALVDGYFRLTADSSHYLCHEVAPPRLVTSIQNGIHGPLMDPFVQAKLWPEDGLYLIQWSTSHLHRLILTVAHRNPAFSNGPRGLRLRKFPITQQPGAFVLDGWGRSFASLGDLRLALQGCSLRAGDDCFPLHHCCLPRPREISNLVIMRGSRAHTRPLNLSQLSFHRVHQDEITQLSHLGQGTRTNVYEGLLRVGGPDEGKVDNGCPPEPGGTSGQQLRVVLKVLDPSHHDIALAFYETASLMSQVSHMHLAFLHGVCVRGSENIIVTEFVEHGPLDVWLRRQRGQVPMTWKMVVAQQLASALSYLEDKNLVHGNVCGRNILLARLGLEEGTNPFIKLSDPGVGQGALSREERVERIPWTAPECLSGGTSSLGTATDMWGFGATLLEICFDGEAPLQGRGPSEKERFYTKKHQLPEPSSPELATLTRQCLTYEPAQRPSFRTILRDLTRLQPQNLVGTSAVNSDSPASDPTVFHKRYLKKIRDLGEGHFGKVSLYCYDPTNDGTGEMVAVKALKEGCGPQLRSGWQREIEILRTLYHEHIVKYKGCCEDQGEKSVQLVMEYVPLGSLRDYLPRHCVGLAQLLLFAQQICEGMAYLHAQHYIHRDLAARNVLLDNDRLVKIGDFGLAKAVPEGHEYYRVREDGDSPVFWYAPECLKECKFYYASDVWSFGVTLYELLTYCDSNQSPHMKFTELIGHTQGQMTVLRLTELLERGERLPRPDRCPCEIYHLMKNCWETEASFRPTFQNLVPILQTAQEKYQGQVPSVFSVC
# How it was run: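 Mouse whole blood stimulated with IFNα; STAT1 phosphorylation was measured by cellular staining and flow cytometry. Read as IC50.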
# [6] = Metabolic stability in mouse liver microsomes assessed as half life; type: ADME, Microsome
# How it was run: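 Liver microsomes from human, rat, mouse, dog, cynomolgus monkey and rabbit were incubated with compound. Stability is reported as half-life (T1/2, min). Values are means of at least three separate experiments.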
# [7] = species on record: Homo sapiens; assay: Selectivity ratio of IC50 for c-kit (unknown origin) to IC50 for His-tagged recombinant human TYK2 pseudokinase JH2 domain (575-869 residues) incubated for 1 hr by HTRF assay; conditions: tested as the 2H-labelled form
# [8] = species on record: Homo sapiens; assay: Selectivity ratio of IC50 for JAK1/JAK3 in human PBMC assessed as decrease in IL2-induced STAT5 phosphorylation in CD3+ T cells to IC50 for TYK2 JH2 domain in human PBMC assessed as decrease in IFNalpha-induced STAT5 phosphorylation; type: cell-based; conditions: tested as the 2H-labelled form
# How it was run: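 Human PBMC were stimulated with IL-2 (JAK1/JAK3) or IFNα (TYK2), and STAT5 phosphorylation in CD3⁺ T-cells was the end point. The ratio is IL-2 IC50 over IFNα IC50, with means from at least three separate experiments.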
# [9] = species on record: Homo sapiens; assay: Selectivity ratio of IC50 for JAK2 in GM-CSF-stimulated human TF-1 cells to IC50 for TYK2 JH2 domain in human PBMC assessed as decrease in IFNalpha-induced STAT5 phosphorylation; conditions: tested as the 2H-labelled form
# [10] = Permeability coefficient, Kp across basolateral to apical side in human Caco2 cells; type: ADME, cell-based; conditions: Caco-2, read-out: permeability; how it was run: as §1
# [11] = target: Voltage-gated inwardly rectifying potassium channel KCNH2 (Homo sapiens, UniProt Q12809); assay: Inhibition of human ERG by in vitro ion channel flux assay
# Chain of Voltage-gated inwardly rectifying potassium channel KCNH2 (Q12809 whole entry): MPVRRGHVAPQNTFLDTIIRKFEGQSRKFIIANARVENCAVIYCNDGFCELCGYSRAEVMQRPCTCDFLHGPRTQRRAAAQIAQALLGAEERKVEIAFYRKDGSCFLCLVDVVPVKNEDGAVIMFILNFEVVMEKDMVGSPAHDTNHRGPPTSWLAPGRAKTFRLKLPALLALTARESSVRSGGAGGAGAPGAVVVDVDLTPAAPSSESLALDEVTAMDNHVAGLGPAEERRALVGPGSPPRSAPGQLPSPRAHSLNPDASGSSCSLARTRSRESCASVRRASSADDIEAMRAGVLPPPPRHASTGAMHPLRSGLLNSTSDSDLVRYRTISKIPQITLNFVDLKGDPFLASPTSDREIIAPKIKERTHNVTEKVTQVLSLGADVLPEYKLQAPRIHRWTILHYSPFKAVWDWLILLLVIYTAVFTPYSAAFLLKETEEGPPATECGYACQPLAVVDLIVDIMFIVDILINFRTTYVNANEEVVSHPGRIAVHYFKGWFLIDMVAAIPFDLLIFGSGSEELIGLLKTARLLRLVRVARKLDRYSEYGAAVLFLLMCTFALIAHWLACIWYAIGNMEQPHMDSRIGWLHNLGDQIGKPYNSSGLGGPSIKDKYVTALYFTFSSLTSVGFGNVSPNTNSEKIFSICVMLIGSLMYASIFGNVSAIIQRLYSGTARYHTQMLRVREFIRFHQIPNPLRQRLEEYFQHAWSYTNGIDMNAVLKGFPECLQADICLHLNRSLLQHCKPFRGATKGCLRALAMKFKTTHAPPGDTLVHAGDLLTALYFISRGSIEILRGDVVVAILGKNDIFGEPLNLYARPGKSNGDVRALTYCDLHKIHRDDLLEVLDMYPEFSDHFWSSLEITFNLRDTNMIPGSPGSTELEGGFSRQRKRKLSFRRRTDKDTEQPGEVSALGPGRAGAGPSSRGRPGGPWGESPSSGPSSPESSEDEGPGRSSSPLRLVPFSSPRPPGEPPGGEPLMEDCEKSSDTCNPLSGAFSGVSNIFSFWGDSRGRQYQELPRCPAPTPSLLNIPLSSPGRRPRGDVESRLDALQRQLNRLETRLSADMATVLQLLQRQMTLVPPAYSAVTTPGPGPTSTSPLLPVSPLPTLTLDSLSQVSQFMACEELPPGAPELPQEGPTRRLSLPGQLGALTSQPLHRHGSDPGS
# [12] = test system: Mus musculus; assay: Protection against IL23-induced acanthosis C57BL/6 mouse assessed as inhibition in IL-12 mRNA expression in ear skin compound dosed orally via gavage bid for 9 days with first dose given prior to first IL23 challenge and twice a day thereafter by qRT-PCR analysis; type: functional, organism-based; conditions: tested as the 2H-labelled form
# How it was run: (§2)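 IL-23 was injected intradermally and repeatedly into mouse ears to induce psoriasis-like acanthosis. Compound was given orally twice daily for 9 days in EtOH:TPGS:PEG300 (5:5:90), at 7.5, 15 and 30 mg/kg. Skin biopsies were analysed for cytokine transcripts (IL-17A, IL-21, IL-12/IL-23 subunits) by quantitative PCR. Eight mice per group.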
# [13] = test system: Mus musculus; assay: Protection against IL23-induced acanthosis C57BL/6 mouse assessed as inhibition in epidermal hyperplasia compound dosed orally via gavage bid for 9 days with first dose given prior to first IL23 challenge and twice a day thereafter by H and E staining based analysis; type: functional, organism-based; conditions: tested as the 2H-labelled form
# How it was run: (§3)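 IL-23 was injected intradermally and repeatedly into mouse ears. Compound was dosed orally twice daily for 9 days in EtOH:TPGS:PEG300 (5:5:90), at 7.5, 15 or 30 mg/kg. Histological scoring covered epidermal hyperplasia and inflammatory infiltration. Eight mice per group; means ± SEM; one-way ANOVA.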
# [14] = test system: Mus musculus; assay: Protection against IL23-induced acanthosis C57BL/6 mouse assessed as inhibition in IL-23 mRNA expression in ear skin compound dosed orally via gavage bid for 9 days with first dose given prior to first IL23 challenge and twice a day thereafter by qRT-PCR analysis; type: functional, organism-based; conditions: tested as the 2H-labelled form; how it was run: as §2
# [15] = test system: Mus musculus; assay: Protection against IL23-induced acanthosis C57BL/6 mouse assessed as reduction in ear swelling at 15 mg/kg, po via gavage bid for 9 days with first dose given prior to first IL23 challenge and twice a day thereafter by caliper method; type: functional, organism-based; conditions: tested as the 2H-labelled form
# [16] = test system: Mus musculus; assay: Protection against IL23-induced acanthosis C57BL/6 mouse assessed as inhibition of inflammatory cellular infiltration compound dosed orally via gavage bid for 9 days with first dose given prior to first IL23 challenge and twice a day thereafter by H and E staining based analysis; type: functional, organism-based; conditions: tested as the 2H-labelled form
# How it was run: (§4)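 IL-23 was injected intradermally into mouse ears repeatedly to drive acanthosis. Test agent was given orally twice daily for 9 days at 7.5, 15 or 30 mg/kg in EtOH:TPGS:PEG300 (5:5:90), with an anti-IL-23 adnectin as positive control. Epidermal hyperplasia and cellular infiltration were scored histologically. Eight mice per group; means ± SEM; one-way ANOVA.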
# [17] = test system: Mus musculus; assay: Protection against IL23-induced acanthosis C57BL/6 mouse assessed as inhibition in IL-17A mRNA expression in ear skin compound dosed orally via gavage bid for 9 days with first dose given prior to first IL23 challenge and twice a day thereafter by qRT-PCR analysis; type: functional, organism-based; conditions: tested as the 2H-labelled form
# How it was run: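 Mice given repeated intradermal IL-23 injections into the ears to induce acanthosis. Oral dosing twice daily for 9 days at 7.5, 15 or 30 mg/kg in 5:5:90 EtOH:TPGS:PEG300 vehicle; anti-IL-23 adnectin served as positive control. Skin biopsies analysed by quantitative PCR for IL-17A expression. Eight mice per group; means ± SEM; one-way ANOVA.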
# [18] = test system: Mus musculus; assay: Protection against IL23-induced acanthosis C57BL/6 mouse assessed as inhibition of inflammatory cellular infiltration at 30 mg/kg, po via gavage bid for 9 days with first dose given prior to first IL23 challenge and twice a day thereafter by H and E staining based analysis; type: functional, organism-based; conditions: tested as the 2H-labelled form; how it was run: as §4
# [19] = test system: Mus musculus; assay: Protection against IL23-induced acanthosis in C57BL/6 mouse assessed as reduction in ear swelling compound dosed orally via gavage bid for 9 days with first dose given prior to first IL23 challenge and twice a day thereafter by caliper method; type: functional, organism-based; conditions: tested as the 2H-labelled form
# [20] = test system: Mus musculus; assay: Protection against IL23-induced acanthosis C57BL/6 mouse assessed as inhibition in epidermal hyperplasia at 30 mg/kg, po via gavage bid for 9 days with first dose given prior to first IL23 challenge and twice a day thereafter by H and E staining based analysis; type: functional, organism-based; conditions: tested as the 2H-labelled form; how it was run: as §3
# [21] = test system: Mus musculus; assay: Protection against IL23-induced acanthosis C57BL/6 mouse assessed as reduction in ear swelling at 30 mg/kg, po via gavage bid for 9 days with first dose given prior to first IL23 challenge and twice a day thereafter by caliper method; type: functional, organism-based; conditions: tested as the 2H-labelled form
# [22] = test system: Mus musculus; assay: Protection against IL23-induced acanthosis C57BL/6 mouse assessed as inhibition in IL-21 mRNA expression in ear skin compound dosed orally via gavage bid for 9 days with first dose given prior to first IL23 challenge and twice a day thereafter by qRT-PCR analysis; type: functional, organism-based; conditions: tested as the 2H-labelled form; how it was run: as §2
# Chain of JAK1/TYK2 (P23458 whole entry): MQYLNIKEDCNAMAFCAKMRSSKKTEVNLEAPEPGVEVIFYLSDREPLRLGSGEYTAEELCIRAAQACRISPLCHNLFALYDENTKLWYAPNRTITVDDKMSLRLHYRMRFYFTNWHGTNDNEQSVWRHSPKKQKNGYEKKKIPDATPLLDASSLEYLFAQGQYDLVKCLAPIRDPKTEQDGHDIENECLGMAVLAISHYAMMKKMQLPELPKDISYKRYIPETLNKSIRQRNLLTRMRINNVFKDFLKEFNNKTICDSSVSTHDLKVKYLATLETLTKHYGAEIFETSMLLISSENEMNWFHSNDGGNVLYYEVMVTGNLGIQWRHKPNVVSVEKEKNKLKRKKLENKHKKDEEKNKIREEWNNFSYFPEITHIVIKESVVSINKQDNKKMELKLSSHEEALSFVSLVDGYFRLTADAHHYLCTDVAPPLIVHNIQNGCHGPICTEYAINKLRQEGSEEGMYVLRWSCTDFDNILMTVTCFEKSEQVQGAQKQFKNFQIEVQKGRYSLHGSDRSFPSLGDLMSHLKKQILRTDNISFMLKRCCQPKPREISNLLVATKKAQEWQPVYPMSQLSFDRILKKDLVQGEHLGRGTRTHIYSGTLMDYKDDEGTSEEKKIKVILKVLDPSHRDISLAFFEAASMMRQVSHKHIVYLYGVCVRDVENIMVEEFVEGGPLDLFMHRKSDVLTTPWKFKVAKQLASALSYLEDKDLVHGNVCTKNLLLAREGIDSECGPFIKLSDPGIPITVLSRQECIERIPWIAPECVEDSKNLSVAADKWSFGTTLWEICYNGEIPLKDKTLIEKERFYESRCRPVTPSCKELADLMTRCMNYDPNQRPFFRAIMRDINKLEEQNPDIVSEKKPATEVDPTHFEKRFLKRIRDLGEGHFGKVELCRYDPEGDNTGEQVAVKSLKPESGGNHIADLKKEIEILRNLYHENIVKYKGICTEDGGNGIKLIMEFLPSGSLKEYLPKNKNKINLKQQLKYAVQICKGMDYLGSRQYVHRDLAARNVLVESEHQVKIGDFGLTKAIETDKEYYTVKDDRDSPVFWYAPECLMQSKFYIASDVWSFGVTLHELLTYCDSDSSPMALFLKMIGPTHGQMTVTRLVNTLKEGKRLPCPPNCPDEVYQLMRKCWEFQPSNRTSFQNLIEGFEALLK
# Chain of JAK1/TYK2 (P29597 whole entry): as the sequence (P29597 whole entry) above
Structure (SMILES),IC50 [1] [nM],IC50 [3] [nM],remaining at 10 min [4] [%],IC50 [5] [nM],other results
CNC(=O)c1cnc(Nc2ccc(F)cn2)cc1Nc1cccc(C(=O)NC)c1OC,78,230,,,Papp A→B [2]: 5 ×10⁻⁶ cm/s
CNC(=O)c1cnc(Nc2ccc(F)cn2)cc1Nc1cccc(C(N)=O)c1OC,63,120,,,
CNC(=O)c1cnc(Nc2cc(C)c(F)cn2)cc1Nc1cccc(-c2ccnn2C)c1OC,70,300,15,,
CNC(=O)c1cnc(Nc2cc(C)c(F)cn2)cc1Nc1cccc(C(=O)NCc2ccccn2)c1OC,22,180,,,
CNC(=O)c1cnc(Nc2ccc(F)cn2)cc1Nc1cccc(C#N)c1OC,34,570,,,
CCNC(=O)c1cccc(Nc2cc(Nc3cc(C)c(F)cn3)ncc2C(=O)NC)c1OC,28,280,,,
[2H]C([2H])([2H])NC(=O)c1nnc(NC(=O)C2CC2)cc1Nc1cccc(-c2ncn(C)n2)c1,,> 10000,,,
CNC(=O)c1cnc(Nc2cc(C)c(F)cn2)cc1Nc1cccc(C(=O)NCCO)c1OC,220,270,,,
CNC(=O)c1cnc(NC(=O)C2CC2)cc1Nc1cccc(-c2ncn(C)n2)c1OC,14,16,93,330,Papp A→B [2]: 2.3 ×10⁻⁶ cm/s
CNC(=O)c1cnc(Nc2cc(C)c(F)cn2)cc1Nc1cccc(-c2n[nH]c(C)n2)c1OC,7,40,63,320,
CNC(=O)c1cnc(Nc2cc(C)c(F)cn2)cc1Nc1cccc(C(=O)NCC2CC2)c1OC,64,870,,,
CNC(=O)c1cnc(Nc2cc(C)c(F)cn2)cc1Nc1cccc(-c2nnco2)c1OC,15,170,46,522,
CNC(=O)c1cnc(Nc2cc(C)c(F)cn2)cc1Nc1cccc(-c2nc[nH]n2)c1OC,8,23,51,310,
[2H]C([2H])([2H])NC(=O)c1cnc(NC(=O)C2CC2)cc1Nc1cccc(-c2ncn(C)n2)c1OC,8,13,89,100,Papp A→B [2]: < 1.5 ×10⁻⁶ cm/s; half-life [6]: > 2 h
CNC(=O)c1nnc(Nc2ccccn2)cc1Nc1ccccc1S(C)(=O)=O,,,,,Ratio IC50 [7]: 690; Ratio IC50 [8]: 210; Ratio IC50 [9]: 270
CNC(=O)c1cnc(Nc2cc(C)c(F)cn2)cc1Nc1cccc(C(N)=O)c1OC,30,62,,,Papp B→A [10]: 26 ×10⁻⁶ cm/s; Papp A→B [2]: < 1.5 ×10⁻⁶ cm/s

Structure (SMILES),IC50 [1] [nM],IC50 [3] [nM],remaining at 10 min [4] [%],IC50 [5] [nM],other results
CNC(=O)c1cnc(Nc2cc(C)c(F)cn2)cc1Nc1cccc(C(=O)NCCN2CCOCC2)c1OC,51,160,,,
CNC(=O)c1cnc(Nc2cc(C)nc(C)n2)cc1Nc1cccc(-c2ncn(C)n2)c1OC,12,19,73,730,Papp A→B [2]: < 1.5 ×10⁻⁶ cm/s
CNC(=O)c1cnc(Nc2cc(C)c(F)cn2)cc1Nc1cccc(C(=O)NC)c1OC,47,140,,,
CNC(=O)c1cnc(Nc2ccc(C#N)cn2)cc1Nc1cccc(-c2ncn(C)n2)c1OC,6,15,85,260,Papp A→B [2]: 1.8 ×10⁻⁶ cm/s
CNC(=O)c1cnc(Nc2ccc(C(F)(F)F)cn2)cc1Nc1cccc(-c2ncn(C)n2)c1OC,12,69,78,700,Papp A→B [2]: 1.6 ×10⁻⁶ cm/s; IC50 [11]: 16000 nM
CNC(=O)c1cnc(Nc2cc(C)c(F)cn2)cc1Nc1cccc(-c2ncn(C)n2)c1OC,4,12,80,130,
CNC(=O)c1cccc(Nc2cc(Nc3ccc(F)cn3)ncc2C(=O)NC)c1,7500,> 10000,,,
CNC(=O)c1cnc(Nc2cc(C)c(F)cn2)cc1Nc1cccc(-c2nnc(C)o2)c1OC,12,100,70,570,
CNC(=O)c1cnc(Nc2cc(C)c(F)cn2)cc1Nc1cccc(-c2nncn2C)c1OC,16,150,29,,
CNC(=O)c1cnc(Nc2ccc(F)cn2)cc1Nc1ccc(C(N)=O)cc1OC,930,390,,,
CNC(=O)c1cnc(Nc2cc(C)c(F)cn2)cc1Nc1cccc(C(=O)N(C)C)c1OC,130,750,,,
CNC(=O)c1ccc(Nc2cc(Nc3ccc(F)cn3)ncc2C(=O)NC)c(OC)c1,490,520,,,Papp A→B [2]: < 1.5 ×10⁻⁶ cm/s
CNC(=O)c1cnc(Nc2cc(C)c(F)cn2)cc1Nc1cccc(-c2ccn(C)n2)c1OC,9,79,66,430,
CNC(=O)c1cnc(Nc2cc(C)c(F)cn2)cc1Nc1cccc(-c2ncnn2C)c1OC,15,87,9,380,
CNC(=O)c1cnc(Nc2ccc(F)cn2)cc1Nc1cccc(C(=O)O)c1OC,> 10000,> 10000,,,Papp A→B [2]: < 1.5 ×10⁻⁶ cm/s
CNC(=O)c1nnc(NC(=O)C2CC2)cc1Nc1cccc(-c2ncn(C)n2)c1OC,,,,,Activity [12]: Dose-dependent effect; Activity [13]: Dose-dependent effect; Activity [14]: Dose-dependent effect; Activity [15]: Active; Activity [16]: Dose-dependent effect; Activity [17]: Dose-dependent effect; Activity [18]: Active; Activity [19]: Dose-dependent effect; Activity [20]: Active; Activity [21]: Active; Activity [22]: Dose-dependent effect
